These results are taken from ChEMBL document CHEMBL2034857, “Discovery of the macrocycle (9E)-15-(2-(pyrrolidin-1-yl)ethoxy)-7,12,25-trioxa-19,21,24-triaza-tetracyclo[18.3.1.1(2,5).1(14,18)]hexacosa-1(24),2,4,9,14(26),15,17,20,22-nonaene (SB1578), a potent inhibitor of janus kinase 2/fms-like tyrosine kinase-3 (JAK2/FLT3) for the treatment of rheumatoid …” (J Med Chem, 2012).

Each structure is given as a SMILES string. Converted amounts (≈) assume the structure as drawn. Where only a bound is given, the exact number is not on record here.

The target of data set [1] is Cyclin-dependent kinase 2 (Homo sapiens, UniProt P24941). Put plainly: Inhibition of recombinant CDK2 using RbING as substrate after 2 hrs by luminometric assay.
The target in data set [2] is Tyrosine-protein kinase JAK1 (Homo sapiens, UniProt P23458). Put plainly: Inhibition of recombinant JAK1 using poly(Glu,Ala,Tyr) as substrate after 2 hrs by luminometric assay.
Data set [3] addresses Tyrosine-protein kinase JAK2 (Homo sapiens, UniProt O60674). Nature of the data set: Inhibition of recombinant JAK2 using poly(Glu,Ala,Tyr) as substrate after 2 hrs by luminometric assay.
Data set [4] deals with T1, Tyrosine-protein kinase JAK3 (Homo sapiens, UniProt P52333).
T1 sequence (P52333 whole entry): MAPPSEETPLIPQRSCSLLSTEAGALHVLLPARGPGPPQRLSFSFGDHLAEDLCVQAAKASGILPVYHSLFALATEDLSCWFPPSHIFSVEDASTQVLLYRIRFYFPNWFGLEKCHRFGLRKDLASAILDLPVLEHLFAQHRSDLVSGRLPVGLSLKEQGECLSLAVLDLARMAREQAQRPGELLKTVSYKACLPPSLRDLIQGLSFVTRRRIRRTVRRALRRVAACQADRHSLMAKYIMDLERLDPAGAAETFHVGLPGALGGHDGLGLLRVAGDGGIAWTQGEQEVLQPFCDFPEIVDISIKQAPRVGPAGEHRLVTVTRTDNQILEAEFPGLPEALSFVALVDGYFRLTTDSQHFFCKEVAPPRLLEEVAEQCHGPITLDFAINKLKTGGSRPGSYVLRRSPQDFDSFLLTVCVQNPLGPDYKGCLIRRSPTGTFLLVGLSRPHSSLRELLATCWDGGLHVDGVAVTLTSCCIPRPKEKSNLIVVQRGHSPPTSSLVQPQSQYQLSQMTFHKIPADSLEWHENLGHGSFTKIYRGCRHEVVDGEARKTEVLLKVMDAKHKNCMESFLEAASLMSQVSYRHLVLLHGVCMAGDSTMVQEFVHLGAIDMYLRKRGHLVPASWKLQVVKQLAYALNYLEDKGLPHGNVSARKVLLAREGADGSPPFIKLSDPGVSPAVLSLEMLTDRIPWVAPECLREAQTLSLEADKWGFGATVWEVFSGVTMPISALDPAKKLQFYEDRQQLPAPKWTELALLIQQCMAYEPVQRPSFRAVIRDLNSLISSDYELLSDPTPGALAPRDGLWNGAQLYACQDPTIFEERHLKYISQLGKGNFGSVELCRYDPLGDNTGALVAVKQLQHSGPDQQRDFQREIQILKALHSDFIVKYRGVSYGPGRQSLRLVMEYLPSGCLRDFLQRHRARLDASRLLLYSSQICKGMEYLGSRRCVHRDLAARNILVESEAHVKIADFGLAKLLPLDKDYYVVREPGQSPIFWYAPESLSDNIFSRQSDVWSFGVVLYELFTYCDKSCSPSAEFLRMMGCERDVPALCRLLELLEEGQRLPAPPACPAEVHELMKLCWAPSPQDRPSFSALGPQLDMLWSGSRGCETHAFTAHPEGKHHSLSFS
Nature of the data set: Inhibition of recombinant JAK3 using poly(Glu,Ala,Tyr) as substrate after 2 hrs by luminometric assay.

For data set [5], the target named is T2, Receptor-type tyrosine-protein kinase FLT3 (Homo sapiens, UniProt P36888).
T2 sequence (P36888 whole entry): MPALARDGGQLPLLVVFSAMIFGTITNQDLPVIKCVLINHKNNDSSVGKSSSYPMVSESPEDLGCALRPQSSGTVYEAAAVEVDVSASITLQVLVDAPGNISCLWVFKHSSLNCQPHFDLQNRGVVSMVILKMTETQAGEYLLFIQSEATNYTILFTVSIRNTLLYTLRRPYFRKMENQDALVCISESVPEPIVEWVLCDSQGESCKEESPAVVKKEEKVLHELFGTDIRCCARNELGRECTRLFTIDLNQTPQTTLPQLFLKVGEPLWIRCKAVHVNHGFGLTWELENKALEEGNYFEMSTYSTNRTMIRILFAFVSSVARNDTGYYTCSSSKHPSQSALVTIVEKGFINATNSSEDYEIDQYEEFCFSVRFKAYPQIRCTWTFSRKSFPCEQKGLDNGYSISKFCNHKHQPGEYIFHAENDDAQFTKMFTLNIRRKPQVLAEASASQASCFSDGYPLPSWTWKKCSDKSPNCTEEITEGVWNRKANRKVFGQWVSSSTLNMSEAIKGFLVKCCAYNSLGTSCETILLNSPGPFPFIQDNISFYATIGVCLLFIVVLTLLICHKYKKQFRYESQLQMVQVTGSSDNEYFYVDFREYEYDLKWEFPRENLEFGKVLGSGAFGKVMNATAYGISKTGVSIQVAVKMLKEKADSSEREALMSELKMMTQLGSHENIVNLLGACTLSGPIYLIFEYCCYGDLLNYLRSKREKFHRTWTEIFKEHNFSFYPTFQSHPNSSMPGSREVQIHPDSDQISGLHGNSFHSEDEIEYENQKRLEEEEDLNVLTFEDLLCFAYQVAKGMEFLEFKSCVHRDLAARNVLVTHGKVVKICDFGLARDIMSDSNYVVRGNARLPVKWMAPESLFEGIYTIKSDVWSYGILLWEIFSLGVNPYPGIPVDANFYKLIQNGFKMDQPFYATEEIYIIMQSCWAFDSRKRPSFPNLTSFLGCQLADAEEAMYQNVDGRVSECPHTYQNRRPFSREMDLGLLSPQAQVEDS
Nature of the data set: Inhibition of recombinant FLT3 using poly(Glu,Tyr) as substrate after 2 hrs by luminometric assay.

The target of data set [6] is Non-receptor tyrosine-protein kinase TYK2 (Homo sapiens, UniProt P29597). Put plainly: Inhibition of TYK2.
Data set [7] is described as follows: Kinetic solubility in PBS buffer at pH 7. The format is physicochemical. Particulars: read-out: Kinetic_solubility.
Another data set deals with Cytochrome P450 3A4 (Homo sapiens, UniProt P08684). Nature of the data set: Inhibition of CYP3A4 in human liver microsomes using testosterone as substrate by LC-MS/MS analysis. The format is ADME, Microsome. For orientation: Liver microsomes are a subcellular fraction often used to study metabolism.
The target in a further data set is Cytochrome P450 2D6 (Homo sapiens, UniProt P10635). Put plainly: Inhibition of CYP2D6 in human liver microsomes using dextromethorphan as substrate by LC-MS/MS analysis. The format is ADME, Microsome.
Data set [8] in a line: Half life in human liver microsomes. The format is ADME, Microsome.
The nature of data set [9]: Half life in mouse liver microsomes. The format is ADME, Microsome.
Data set [10] addresses Voltage-gated inwardly rectifying potassium channel KCNH2 (Homo sapiens, UniProt Q12809). Put plainly: Displacement of dofetilide from human ERG.
A further data set deals with BaF3. Put plainly: Antiproliferative activity against mouse BAF3 cells expressing JAK2 V617F mutant after 48 hrs by luciferase reporter gene assay. The format is functional. The following applies: BaF3, 48 h.
The next data set concerns HL-60. Put plainly: Antiproliferative activity against human HL60 cells expressing FLT3 after 48 hrs by luciferase reporter gene assay. The format is functional. The following applies: HL-60, 48 h.
The nature of data set [11]: Selectivity ratio of IC50 for recombinant CDK2 to IC50 for recombinant JAK2.
Data set [12] in a line: Selectivity ratio of IC50 for recombinant JAK1 to IC50 for recombinant JAK2.
Data set [13] can be described thus: Selectivity ratio of IC50 for recombinant JAK3 to IC50 for recombinant JAK2.
Data set [14] deals with Mus musculus. Nature of the data set: Antiarthritic activity in po dosed B10/R3 mouse immunized with bovine type2 collagen in Freund's complete adjuvant assessed as inhibition of increase in clinical arthritic scores administered bid for 10 days measured for 10 days. The format is functional, organism-based.
Data set [15] deals with Mus musculus. Put plainly: Antiarthritic activity in B10/R3 mouse immunized with bovine type2 collagen in Freund's complete adjuvant assessed as inhibition of increase in clinical arthritic scores at 0.1 mg/kg, po administered bid for 10 days measured for 10 days. The format is functional. Particulars: B10/R3, 240 h.
Data set [16] is described as follows: Thermodynamic solubility of the compound at pH 7. It is filed as physicochemical. The following applies: buffer, read-out: Therm_solubility. The essentials: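 The citrate salt (~5 mg) was made up at 5 mg/mL in pH-buffered solution, in triplicate. It was shaken 24 h at 600 rpm at room temperature, filtered (0.4 μm) and the final pH recorded. The filtrate was diluted in acetonitrile/water (1:1), centrifuged and quantified by HPLC-UV. Two determinations were made on two different batches.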

One may read the IC50 as the concentration that gives 50% inhibition. As a reminder, the half-life is the time needed for the level to fall by half in the phase considered. A lower half-life goes with fast loss. What is called GI50 is the concentration giving 50% growth inhibition. A higher GI50 goes with lower sensitivity of the cells. Usually inhibition in vivo stands for how much of the control response was suppressed.

Sequence of Tyrosine-protein kinase JAK1 (P23458 whole entry): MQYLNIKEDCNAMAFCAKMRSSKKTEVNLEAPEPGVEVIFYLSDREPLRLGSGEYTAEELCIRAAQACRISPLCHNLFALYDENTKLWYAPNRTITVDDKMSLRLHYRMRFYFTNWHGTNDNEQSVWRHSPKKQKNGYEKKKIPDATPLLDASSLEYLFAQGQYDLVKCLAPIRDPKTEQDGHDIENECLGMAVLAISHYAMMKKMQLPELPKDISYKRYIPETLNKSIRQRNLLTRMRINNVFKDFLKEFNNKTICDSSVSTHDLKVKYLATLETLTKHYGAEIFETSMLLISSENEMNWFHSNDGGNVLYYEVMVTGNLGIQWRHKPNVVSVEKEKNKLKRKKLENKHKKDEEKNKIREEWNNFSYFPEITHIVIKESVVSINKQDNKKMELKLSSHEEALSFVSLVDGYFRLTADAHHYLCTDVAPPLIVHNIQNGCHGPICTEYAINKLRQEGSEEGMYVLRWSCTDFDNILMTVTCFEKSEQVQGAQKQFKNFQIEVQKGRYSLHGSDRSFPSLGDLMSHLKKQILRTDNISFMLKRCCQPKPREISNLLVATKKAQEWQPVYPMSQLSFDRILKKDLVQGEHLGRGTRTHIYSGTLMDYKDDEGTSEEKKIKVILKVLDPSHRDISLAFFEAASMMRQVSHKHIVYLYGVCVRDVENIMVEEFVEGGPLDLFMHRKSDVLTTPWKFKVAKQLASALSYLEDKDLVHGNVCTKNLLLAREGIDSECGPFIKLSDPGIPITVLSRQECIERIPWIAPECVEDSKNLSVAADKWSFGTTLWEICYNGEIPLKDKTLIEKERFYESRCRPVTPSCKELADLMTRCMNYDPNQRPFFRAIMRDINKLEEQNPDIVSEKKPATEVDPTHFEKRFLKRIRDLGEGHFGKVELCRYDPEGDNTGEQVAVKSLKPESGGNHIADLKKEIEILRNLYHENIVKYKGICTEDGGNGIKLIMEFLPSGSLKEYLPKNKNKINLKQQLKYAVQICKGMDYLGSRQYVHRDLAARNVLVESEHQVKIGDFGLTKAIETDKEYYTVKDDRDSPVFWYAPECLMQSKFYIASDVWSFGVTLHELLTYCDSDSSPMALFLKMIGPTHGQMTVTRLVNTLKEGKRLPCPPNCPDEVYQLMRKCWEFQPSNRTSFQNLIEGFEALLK
Sequence of Tyrosine-protein kinase JAK2 (O60674 whole entry): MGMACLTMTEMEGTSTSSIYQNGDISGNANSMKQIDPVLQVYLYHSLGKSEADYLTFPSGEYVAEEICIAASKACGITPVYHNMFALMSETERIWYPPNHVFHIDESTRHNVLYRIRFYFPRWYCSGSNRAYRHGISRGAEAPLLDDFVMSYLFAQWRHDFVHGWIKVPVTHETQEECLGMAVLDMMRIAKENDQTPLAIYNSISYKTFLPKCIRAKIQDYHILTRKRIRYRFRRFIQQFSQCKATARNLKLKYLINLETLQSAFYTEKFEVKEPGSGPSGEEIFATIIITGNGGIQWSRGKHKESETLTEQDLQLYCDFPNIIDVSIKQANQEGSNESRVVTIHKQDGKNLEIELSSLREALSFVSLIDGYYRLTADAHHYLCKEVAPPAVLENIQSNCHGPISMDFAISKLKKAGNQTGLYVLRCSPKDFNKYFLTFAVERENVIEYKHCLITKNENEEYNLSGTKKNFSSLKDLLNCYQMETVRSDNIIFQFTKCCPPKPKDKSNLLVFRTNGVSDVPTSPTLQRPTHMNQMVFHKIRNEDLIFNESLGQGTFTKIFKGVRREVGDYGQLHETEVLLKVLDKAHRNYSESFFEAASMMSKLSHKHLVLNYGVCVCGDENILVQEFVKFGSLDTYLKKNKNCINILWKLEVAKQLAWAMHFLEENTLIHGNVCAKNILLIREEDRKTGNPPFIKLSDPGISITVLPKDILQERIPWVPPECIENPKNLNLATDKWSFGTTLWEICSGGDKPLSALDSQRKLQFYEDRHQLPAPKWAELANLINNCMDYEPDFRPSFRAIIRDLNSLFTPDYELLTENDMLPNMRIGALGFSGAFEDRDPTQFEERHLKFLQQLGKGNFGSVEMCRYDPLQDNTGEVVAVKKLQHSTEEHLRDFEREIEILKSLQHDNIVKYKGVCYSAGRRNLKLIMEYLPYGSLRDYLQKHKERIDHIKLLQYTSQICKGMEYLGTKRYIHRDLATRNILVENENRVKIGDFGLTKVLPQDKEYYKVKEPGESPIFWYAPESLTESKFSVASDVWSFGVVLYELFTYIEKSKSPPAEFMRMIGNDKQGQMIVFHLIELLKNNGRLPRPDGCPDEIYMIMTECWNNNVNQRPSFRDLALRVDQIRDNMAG
Sequence of Non-receptor tyrosine-protein kinase TYK2 (P29597 whole entry): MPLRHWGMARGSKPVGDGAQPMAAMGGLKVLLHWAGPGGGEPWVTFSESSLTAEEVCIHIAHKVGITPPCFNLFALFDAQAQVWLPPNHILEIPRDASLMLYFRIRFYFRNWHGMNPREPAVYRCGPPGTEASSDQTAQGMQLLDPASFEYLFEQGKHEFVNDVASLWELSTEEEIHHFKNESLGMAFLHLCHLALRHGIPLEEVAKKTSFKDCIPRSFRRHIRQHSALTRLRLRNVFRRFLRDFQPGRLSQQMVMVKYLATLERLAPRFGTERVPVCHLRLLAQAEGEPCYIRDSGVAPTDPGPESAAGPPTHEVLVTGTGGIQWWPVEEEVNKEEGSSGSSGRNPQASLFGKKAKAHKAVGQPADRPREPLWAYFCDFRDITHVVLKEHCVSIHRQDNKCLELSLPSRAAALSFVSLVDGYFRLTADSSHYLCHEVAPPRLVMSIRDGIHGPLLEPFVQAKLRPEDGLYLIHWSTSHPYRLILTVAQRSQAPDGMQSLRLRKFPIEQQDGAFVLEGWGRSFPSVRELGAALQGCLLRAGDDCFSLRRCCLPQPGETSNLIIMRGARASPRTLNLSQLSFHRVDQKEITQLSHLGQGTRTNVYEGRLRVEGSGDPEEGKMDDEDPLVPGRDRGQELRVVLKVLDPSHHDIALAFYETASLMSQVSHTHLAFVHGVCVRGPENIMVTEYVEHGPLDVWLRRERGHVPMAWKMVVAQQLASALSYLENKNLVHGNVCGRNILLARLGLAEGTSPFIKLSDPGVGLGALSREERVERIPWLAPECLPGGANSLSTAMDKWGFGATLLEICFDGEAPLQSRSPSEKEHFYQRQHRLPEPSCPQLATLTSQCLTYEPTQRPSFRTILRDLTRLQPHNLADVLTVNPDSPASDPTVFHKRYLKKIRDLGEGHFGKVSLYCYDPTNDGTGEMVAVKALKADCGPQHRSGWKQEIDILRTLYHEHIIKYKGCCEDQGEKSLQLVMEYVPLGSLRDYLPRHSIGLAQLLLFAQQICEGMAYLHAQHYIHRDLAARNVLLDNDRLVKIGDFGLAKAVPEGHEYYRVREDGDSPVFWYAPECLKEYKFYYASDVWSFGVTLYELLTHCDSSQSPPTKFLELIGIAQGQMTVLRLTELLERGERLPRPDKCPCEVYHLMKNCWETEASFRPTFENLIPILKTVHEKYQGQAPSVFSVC
Sequence of Cytochrome P450 3A4 (P08684 whole entry): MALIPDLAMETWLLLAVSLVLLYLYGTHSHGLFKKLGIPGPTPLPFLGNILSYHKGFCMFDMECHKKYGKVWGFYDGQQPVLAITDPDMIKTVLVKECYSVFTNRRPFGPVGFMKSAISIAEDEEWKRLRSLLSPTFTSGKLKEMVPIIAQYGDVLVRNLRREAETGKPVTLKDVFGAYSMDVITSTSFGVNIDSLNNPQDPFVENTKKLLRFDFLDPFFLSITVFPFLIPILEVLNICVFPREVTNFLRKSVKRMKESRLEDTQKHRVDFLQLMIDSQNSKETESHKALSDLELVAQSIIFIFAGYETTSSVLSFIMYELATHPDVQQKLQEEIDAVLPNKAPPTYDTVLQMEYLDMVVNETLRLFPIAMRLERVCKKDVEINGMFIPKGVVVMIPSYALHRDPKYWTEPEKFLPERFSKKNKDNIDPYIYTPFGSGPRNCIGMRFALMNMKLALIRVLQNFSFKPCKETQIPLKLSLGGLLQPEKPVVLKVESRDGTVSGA
Sequence of Cytochrome P450 2D6 (P10635 whole entry): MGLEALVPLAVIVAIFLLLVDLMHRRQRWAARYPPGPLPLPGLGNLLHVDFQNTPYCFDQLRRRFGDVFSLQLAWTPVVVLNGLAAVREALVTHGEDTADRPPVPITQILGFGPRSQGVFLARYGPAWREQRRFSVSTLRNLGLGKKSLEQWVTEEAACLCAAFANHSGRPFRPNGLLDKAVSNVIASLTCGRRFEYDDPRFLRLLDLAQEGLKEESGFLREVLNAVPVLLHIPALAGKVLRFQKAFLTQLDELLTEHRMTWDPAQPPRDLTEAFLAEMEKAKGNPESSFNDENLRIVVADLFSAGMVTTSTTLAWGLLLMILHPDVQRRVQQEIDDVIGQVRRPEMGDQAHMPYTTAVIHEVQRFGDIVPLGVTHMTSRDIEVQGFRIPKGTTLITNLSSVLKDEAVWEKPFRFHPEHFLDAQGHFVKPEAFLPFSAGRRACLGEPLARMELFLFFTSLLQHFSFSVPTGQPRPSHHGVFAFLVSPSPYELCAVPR

On to `CN1C/C=C/COCC2=CC=C(S2)c2ccnc(n2)Nc2ccc(OCCN3CCCC3)c(c2)C1` (mixture of isomers), for which the IC50 was 710 nM in data set [1]; 200 nM in [2]; 90 nM in data set [3]; above 10000 nM in data set [4]; 12 nM in [5]; 41 nM in data set [6].

Consider `COCCOc1ccc2cc1CN(C)C/C=C/COCC1=CC=C(O1)c1ccnc(n1)N2` (mixture of isomers), for which the IC50 in [1] was 8600 nM; in [2] it was 3200 nM; in data set [3], 1100 nM; in [4], above 10000 nM; in data set [5], 1200 nM; in data set [6] it was 590 nM.

With `C1=C/COCc2cc(ccc2OCCN2CCCC2)Nc2nccc(n2)-c2cc(co2)COC/1` (mixture of isomers), the concentration for half-maximal inhibition (IC50) in data set [1] is above 10000 nM; in data set [2] it was 1900 nM; in data set [3], 110 nM; in [4] it was 9200 nM; in data set [5] it was 180 nM; in data set [6], 310 nM.

Take `COCCOc1ccc2cc1CN(C)C/C=C/COCC1=CC=C(S1)c1ccnc(n1)N2` (mixture of isomers): the IC50 in [1] was 330 nM; in [2] it was 390 nM; in data set [3], 170 nM; in data set [4], above 10000 nM; in [5], 22 nM; in data set [6], 33 nM.

As for `C1=C2COC/C=C/COCc3cc(ccc3OCCN3CCCC3)Nc3nccc(n3)C(=C1)S2` (mixture of isomers), the IC50 in data set [1] turned out to be 2900 nM; in [2], 420 nM; in [3] it was 7.3 nM; in data set [4] it was 650 nM; in [5], 24 nM; in [6] it was 32 nM. Moreover, the IC50 at Cytochrome P450 3A4 is above 10000 nM; at Cytochrome P450 2D6, above 10000 nM; in data set [10] it was 7200 nM. Further, in data set [7], the solubility kinetic amounted to 154 µg/mL. Further, the half-life is above 60 min in [8] and 27 min in data set [9]. The results for the GI50 in the data set on BaF3 and in the data set with HL-60 were 55 nM and 200 nM, respectively.

Consider `C1=C/COCc2cc(ccc2OCCN2CCCC2)Nc2nccc(n2)-c2csc(c2)COC/1` (mixture of isomers), for which the IC50 in data set [1] worked out at 6800 nM; in data set [2] it was 1500 nM; in data set [3], 17 nM; in data set [4], 680 nM; in [5], 45 nM; in data set [6], 47 nM. Also, the Ratio IC50 in data set [11] came out at 400; in data set [12], 88; in data set [13] it was 40. Besides, the solubility kinetic in data set [7] turned out to be 218 µg/mL. Moreover, the half-life in data set [8] was above 60 min; in data set [9] it was 25 min. Also, the GI50 with BaF3 came to 80 nM; with HL-60, 640 nM.

Turning to `C1=C/COCc2cc(ccc2OCCN2CCCC2)Nc2nccc(n2)-c2coc(c2)COC/1` (mixture of isomers), the IC50 in data set [1] is above 10000 nM; in data set [2] it was 3000 nM; in data set [3] it was 67 nM; in data set [4], 8800 nM; in data set [5], 48 nM; in data set [6], 120 nM. Also, the half-inhibitory concentration (IC50) against Cytochrome P450 3A4 and against Cytochrome P450 2D6 was above 10000 nM each time. Also, the Ratio IC50 in [11] was above 149; in data set [12], 45; in data set [13] it was 131. The solubility kinetic in [7] was above 250 µg/mL. Moreover, the half-life in data set [8] was above 60 min; in data set [9] it was 18 min. The compound further came in with a GI50 with HL-60 of 710 nM.

Regarding `C1=C/COCc2cc(ccc2OCCN2CCCC2)Nc2nccc(n2)-c2ccc(o2)COC/1` (mixture of isomers), in the data set on Mus musculus [14], the inhibition entry is “Dose-dependent effect”. Moreover, the values for the Ratio IC50 in [11], in data set [12] and in [13] were 152, 58 and 93, respectively.

As to `C1=C/COCc2cc(ccc2OCCN2CCCC2)Nc2nccc(n2)-c2ccc(s2)COC/1` (mixture of isomers), the figures for the Ratio IC50 in data set [11], in data set [12] and in data set [13] were 397, 57 and 89, respectively.

With `C[C@@H]1C[C@H]2[C@@H]3CCC4=CC(=O)C=C[C@]4(C)[C@@]3(F)[C@@H](O)C[C@]2(C)[C@@]1(O)C(=O)CO` [DEXAMETHASONE], in the data set with Mus musculus [15], the inhibition in vivo at 0.1 mg/kg came out at 63%.

Take `C1=C/COCc2cc(ccc2OCCN2CCCC2)Nc2nccc(n2)-c2cccc(c2)COC/1` [PACRITINIB]: the solubility thermodynamic in data set [16] is 150 µg/mL (≈ 317 µM).
